Experiments:
Canis familiaris [1] = test: Effective dose that lowers vascular resistance by, 30% in dogs when administered intravenously; type: functional; details: Canis lupus familiaris, iv
In short: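 Mongrel dogs (7-15 kg, either sex) are anesthetized with thiopental 30 mg/kg iv or ip, then urethane 400 mg/kg plus α-chloralose 60 mg/kg iv, and ventilated. Left vertebral flow is measured by electromagnetic probe and femoral arterial pressure is recorded. Resistance is pressure divided by flow. Compounds in ethanol are given iv at 0.05 mL/kg in cumulative rising doses; the dose cutting resistance 30% is taken (N = 3).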

Canis familiaris [2] = species: Canis familiaris; test: Dose at which compound induce atrioventricular block in dogs; AV means atrioventricular; range is 1000-3000; type: functional, Canis lupus familiaris
In short: (§1)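 Anesthetized open-chest dogs; atrium paced with square-wave pulses of 1.5-2.5 V, 2 ms, at 2.5 Hz. AV conduction time is the interval between atrial and ventricular electrograms. Compounds are dissolved in 100% DMSO and injected iv into the femoral vein at 0.05 mL/kg. Reported as the dose prolonging AVCT by 30% (mean ± SE, N = 4-5) or the dose inducing AV block.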

Canis familiaris [3] = test: (§2) Time to peak response on lowering of vascular resistance, in dogs when administered intravenously; type: organism-based, Canis lupus familiaris; details: dog, in vivo, iv
Canis familiaris [4] = species: Canis familiaris; test: Effective dose against atrioventricular conduction in dogs at which they prolong atrioventricular conduction time by 30%; type: functional; details: Canis lupus familiaris; in short: as §1
Canis familiaris [5] = test: as §2; type: ADME, organism-based, Canis lupus familiaris; details: dog, in vivo, iv
[6] = target: T1, Voltage-gated L-type calcium channel (Rattus norvegicus, UniProt P22002+Q02485+P27732); test: Inhibition of [3H]- Nitrendipine binding to L-type calcium channels of rat cerebral cortex; type: tissue-based
In short: (§3)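 Rat cerebral cortex is homogenized in ice-cold 50 mM Tris-HCl pH 7.7 and washed by repeated 40000g spins. Homogenate is incubated with 0.2 nM [³H]nitrendipine and drug for 1 h at 25 °C, then vacuum-filtered on glass-fiber filters and counted by liquid scintillation. Nonspecific binding is defined with 1 μM unlabeled nitrendipine.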

Canis familiaris [7] = species: Canis familiaris; test: Dose at which compound induce atrioventricular block in dogs; range is 100-3000; type: functional, Canis lupus familiaris; in short: as §1
[8] = target: T1, Voltage-gated L-type calcium channel; test: Inhibition of [3H]nitrendipine binding to L-type calcium channels of rat cerebral cortex; type: tissue-based; in short: as §3
Canis familiaris [9] = species: Canis familiaris; test: Dose at which compound induce atrioventricular block in dogs; range is 100-300; type: functional, Canis lupus familiaris; in short: as §1

Compound | ED30 (Canis familiaris [1]) [µg/kg] | other results
CCOC(=O)C1=C(C)N=C(C)N(C(=O)OCC)C1c1ccccc1Br (configuration not stated) | 5 | –
CC1=C(C(=O)OC(C)C)C(c2ccccc2[N+](=O)[O-])N(C(=O)OCCN(Cc2ccccc2)Cc2ccc3ccccc3c2)C=N1 (configuration not stated) | > 100 | –
CC1=C(C(=O)OC(C)C)C(c2ccccc2[N+](=O)[O-])N(C(=O)OCCN(Cc2ccccc2)Cc2ccc3ccccc3c2)C(C(C)C)=N1 (configuration not stated) | > 100 | –
CC1=C(C(=O)OC(C)C)C(c2ccccc2[N+](=O)[O-])N(C(=O)OCCN(Cc2ccccc2)Cc2ccc3ccccc3c2)C(N(C)C)=N1 (configuration not stated) | > 100 | –
CCOC(=O)C1=C(C)NC(=O)N(C(=O)OCCN(C)Cc2ccccc2)C1c1cccc(Cl)c1 (configuration not stated) | 43 | –
CC1=NC(C)=C(C(=O)OCC2CC2)C(c2ccccc2[N+](=O)[O-])N1C(=O)OCCN(CCCc1ccccc1)Cc1ccccc1 (configuration not stated) | 4.3 | AV block (Canis familiaris [2]): 1000 µg/kg; Tp (Canis familiaris [3]): 4.8 min; ED30 (Canis familiaris [4]): 843 µg/kg
CC1=NC(C)=C(C(=O)OCC2CC2)C(c2ccccc2[N+](=O)[O-])N1C(=O)OCCN(C/C=C/c1ccccc1)Cc1ccccc1 (configuration not stated) | 3.9 | Tp (Canis familiaris [3]): 5.6 min
CCOC(=O)C1=C(C)N=C(C)N(C(=O)OCCN(C)Cc2ccccc2)C1c1ccccc1[N+](=O)[O-] (configuration not stated) | 0.75 | –
CC1=NC(C)=C(C(=O)OC(C)C)C(c2ccccc2[N+](=O)[O-])N1C(=O)OCCN(Cc1ccccc1)Cc1ccc2ccccc2c1 (configuration not stated) | 1.8 | Tp (Canis familiaris [5]): 7.9 min; AV block (Canis familiaris [2]): 1000 µg/kg; IC50 [6]: 7.08 nM; ED30 (Canis familiaris [4]): 762 µg/kg
CO/C(O)=C1/C(C)=NC(C)=C(C(=O)OCCN2CCN(C(c3ccccc3)c3ccccc3)CC2)C1c1cccc([N+](=O)[O-])c1 (configuration not stated) | – | IC50 [6]: 8.68 nM
CC1=NC(C)=C(C(=O)OC(C)C)C(c2ccccc2[N+](=O)[O-])N1C(=O)OCCN(CCc1ccccc1)Cc1ccccc1 (configuration not stated) | 1.2 | Tp (Canis familiaris [3]): 2.7 min
CCCCCCCOC(=O)C1=C(C)N=C(C)N(C(=O)OCC)C1c1ccccc1[N+](=O)[O-] (configuration not stated) | 23 | –
CC1=NC(C)=C(C(=O)OC(C)C)C(c2ccccc2[N+](=O)[O-])N1C(=O)OCCN(Cc1ccccc1)Cc1ccccc1 (configuration not stated) | 2.8 | Tp (Canis familiaris [3]): 2.6 min
CCC1N=C(C)/C(=C(/O)OC(C)C)C(c2ccccc2[N+](=O)[O-])N1C(=O)OCN(Cc1ccccc1)Cc1ccc(Cl)c(Cl)c1 (configuration not stated) | 19.5 | Tp (Canis familiaris [3]): 5.5 min
CSC1=NC(C)=C(C(=O)OC(C)C)C(c2ccccc2[N+](=O)[O-])N1C(=O)OCCN(Cc1ccccc1)Cc1ccc2ccccc2c1 (configuration not stated) | > 100 | –
CCOC(=O)C1=C(Cl)N=C(C)N(C(=O)OCCN(Cc2ccccc2)Cc2ccc3ccccc3c2)C1c1ccccc1[N+](=O)[O-] (configuration not stated) | 10 | Tp (Canis familiaris [3]): 5.2 min
CCOC(=O)C1=C(COCCN(Cc2ccccc2)Cc2ccc(Cl)c(Cl)c2)N=C(C)N(C(=O)OC)C1c1ccccc1[N+](=O)[O-].Cl (configuration not stated) | > 100 | –
CCCCCCCOC(=O)N1C(=O)NC(C)=C(C(=O)OCC2CC2)C1c1ccccc1[N+](=O)[O-] (configuration not stated) | 2.3 | Tp (Canis familiaris [3]): 1.9 min
CC1=NC(C)=C(C(=O)OCC2CC2)C(c2ccccc2[N+](=O)[O-])N1C(=O)OCCN(C)Cc1ccccc1 (configuration not stated) | 0.5 | –
CCCCCCCOC(=O)C1=C(C)N=C(C)N(C(=O)OCCCCCCC)C1c1ccccc1[N+](=O)[O-] (configuration not stated) | 180 | –
CCC1N=C(C)/C(=C(/O)OC(C)C)C(c2ccccc2[N+](=O)[O-])N1C(=O)OCN(Cc1ccccc1)Cc1ccc2ccccc2c1 (configuration not stated) | 13.5 | Tp (Canis familiaris [3]): 7.2 min
CCCCCCCOC(=O)C1=C(C)N=C(C)N(C(=O)OCCN(Cc2ccccc2)Cc2ccccc2)C1c1ccccc1[N+](=O)[O-] (configuration not stated) | > 30 | –

Compound | ED30 (Canis familiaris [1]) [µg/kg] | other results
CCOC(=O)N1C(CC)=NC(C)=C(C(=O)OC(C)C)C1c1ccccc1[N+](=O)[O-] (configuration not stated) | 8 | –
CC1=C(C(=O)OC(C)C)C(c2ccccc2[N+](=O)[O-])N(C(=O)OCCN(Cc2ccccc2)Cc2ccccc2)C(C(F)(F)F)=N1 (configuration not stated) | 6.8 | –
CCOC(=O)C1=C(C)N=C(C)N(C(=O)OCC)C1c1ccccc1[N+](=O)[O-] (configuration not stated) | 3 | –
CC1=NC(C)=C(C(=O)OC(C)C)C(c2ccccc2[N+](=O)[O-])N1C(=O)OCCN(Cc1ccccc1)c1ccccc1 (configuration not stated) | 0.74 | Tp (Canis familiaris [3]): 1.9 min
CC1=NC(C)=C(C(=O)OC(C)C)C(c2ccccc2[N+](=O)[O-])N1C(=O)OCCN(Cc1ccccc1)Cc1ccc(Cl)c(Cl)c1 (configuration not stated) | 2.1 | Tp (Canis familiaris [5]): 10.8 min; AV block (Canis familiaris [2]): 1000 µg/kg; IC50 [6]: 2.05 nM; ED30 (Canis familiaris [4]): 596 µg/kg
CCCCOC(=O)C1=C(C)N=C(C)N(C(=O)OCCN(Cc2ccccc2)Cc2ccccc2)C1c1ccccc1[N+](=O)[O-] (configuration not stated) | 6.8 | Tp (Canis familiaris [3]): 4.7 min
CCC1=NC(C)=C(C(=O)OC(C)C)C(c2ccccc2[N+](=O)[O-])N1C(=O)OCCN(Cc1ccccc1)Cc1ccc2ccccc2c1 (configuration not stated) | 27 | –
CCOC(=O)C1=C(C)NC(=O)N(C(=O)OCC(c2ccccc2)c2ccccc2)C1c1cccc([N+](=O)[O-])c1 (configuration not stated) | 10.6 | –
CCOC(=O)N1C(C(F)(F)F)=NC(C)=C(C(=O)OC(C)C)C1c1ccccc1[N+](=O)[O-] (configuration not stated) | 8.3 | –
CCCCCCCOC(=O)N1C(=O)NC(C)=C(C(=O)OCC2CC2)C1c1cccc([N+](=O)[O-])c1 (configuration not stated) | 3 | –
CCOC(=O)C1=C(C)N=C(C)N(C(=O)OCC)C1c1ccccc1Cl (configuration not stated) | 5 | –
CCOC(=O)C1=C(C)N=C(C)N(C(=O)OCC)C1c1cccc([N+](=O)[O-])c1 (configuration not stated) | 10 | –
CCCCCCCOC(=O)N1C(C)=NC(C)=C(C(=O)OCC)C1c1ccccc1[N+](=O)[O-] (configuration not stated) | 3.2 | –
CCCCCCCOC(=O)N1C(C)=NC(C)=C(C(=O)OCC2CC2)C1c1ccccc1[N+](=O)[O-] (configuration not stated) | 5.6 | –
CCOC(=O)N1C(C)=NC(C)=C(C(=O)OCCN(C)Cc2ccccc2)C1c1ccccc1[N+](=O)[O-] (configuration not stated) | 13 | –
CC1=C(C(=O)OCC2CC2)C(c2cccc([N+](=O)[O-])c2)N(C(=O)OCCN(C)Cc2ccccc2)C(=O)N1 (configuration not stated) | 13 | –
CC1=C(C(=O)OC(C)C)C(c2ccccc2[N+](=O)[O-])N(C(=O)OCCN(Cc2ccccc2)Cc2ccc3ccccc3c2)C(=O)N1 (configuration not stated) | 10 | Tp (Canis familiaris [3]): 7.8 min
COC(=O)C1=C(C)NC(C)=C(C(=O)OCCN(C)Cc2ccccc2)C1c1cccc([N+](=O)[O-])c1 (configuration not stated) [NICARDIPINE] | 3 | Tp (Canis familiaris [5]): 1.2 min; AV block (Canis familiaris [7]): 100 µg/kg; IC50 [8]: 2.66 nM; ED30 (Canis familiaris [4]): 175 µg/kg
COC(=O)C1=C(C)NC(C)=C(C(=O)OC)C1c1ccccc1[N+](=O)[O-] [NIFEDIPINE] | 0.5 | Tp (Canis familiaris [5]): 0.7 min
COC(=O)C1=C(C#N)NC(C)=C(C(=O)OC(C)C)C1c1cccc([N+](=O)[O-])c1 (configuration not stated) [NILVADIPINE] | – | AV block (Canis familiaris [9]): 100 µg/kg; IC50 [8]: 1.04 nM; ED30 (Canis familiaris [4]): 34 µg/kg
CCOC(=O)C1=C(C)NC(C)=C(C(=O)OC)C1c1cccc([N+](=O)[O-])c1 (configuration not stated) [NITRENDIPINE] | 1.2 | Tp (Canis familiaris [3]): 1 min
